Experiments:
[1] = Antiinflammatory activity in human neutrophils assessed as inhibition of fMet-Leu-Phe/Cytochalasin B-induced superoxide anion generation treated 5 mins before fMet-Leu-Phe/Cytochalasin B challenge by spectrophotometry; assay type: functional, cell-based; details: Neutrophil
How it was run: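 Donor neutrophils (6 × 10^5/mL, Ca2+-free HBSS pH 7.4) were given 0.5 mg/mL ferricytochrome c and 1 mM Ca2+, held at 37 °C for 2 min, then exposed to compound (10-0.01 µg/mL) or DMSO for 5 min. Cytochalasin B (1 µg/mL) was added for 3 min, then fMLP (100 nM) for 10 min. SOD-inhibitable cytochrome c reduction was read at 550 nm (ε 21.1/mM/10 mm).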

[2] = Antiinflammatory activity in human neutrophils assessed as inhibition of fMet-Leu-Phe/Cytochalasin B-induced elastase release treated 5 mins before fMet-Leu-Phe/Cytochalasin B challenge; assay type: functional, cell-based; details: Neutrophil
How it was run: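 Neutrophils from venous blood of healthy adult donors (20-28 y), isolated by dextran sedimentation, Ficoll Hypaque and hypotonic erythrocyte lysis; 6 × 10^5/mL with MeO-Suc-Ala-Ala-Pro-Val-p-nitroanilide substrate (100 µM), 37 °C for 2 min, then compound for 5 min. Stimulated with fMLP (100 nM)/CB (0.5 µg/mL). Absorbance at 405 nm monitored continuously; expressed as percent of drug-free activated control.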

Compound | IC50 [1] [µM] | IC50 [2] [µM]
CC(C)=CCC/C(C)=C/CC/C(C)=C/CC[C@]1(C)CCc2cc(O)cc(C)c2O1 [DELTA-TOCOTRIENOL] | 14.8 | 15.1
CC(C)=CC[C@H]1C[C@@]23C[C@@H](CC=C(C)C)C(C)(C)[C@@](CC=C(C)C)(C(=O)C(C(=O)c4ccccc4)=C2OC1(C)C)C3=O | 0.88 | 1.16
CC(C)=CCC1=C2OC(C)(C)[C@@H](CC=C(C)C)C[C@@]23C[C@@H](CC=C(C)C)C(C)(C)[C@@](C(=O)c2ccccc2)(C1=O)C3=O [GARCIMULTIFLORONE A] | 5.58 | 4.65
COc1cc2ccc(=O)oc2c(OC)c1OC [FRAXIDIN METHYL ETHER] | > 30 | > 30
c1ccc2c(c1)[I+]c1ccccc1-2 [DIPHENYLENEIODONIUM] | 1.7 | 
C=C(C)[C@@H](CC=C(C)C)C[C@@]12C[C@@H](CC=C(C)C)C(C)(C)[C@]3(C=CC(C)(C)OC3=C(C(=O)c3ccccc3)C1=O)C2=O [GARCIMULTIFLORONE B] | 0.11 | 0.14
C=C(C)[C@@H](CC=C(C)C)C[C@@]12C[C@H]3C[C@@H](C(C)(C)O)[C@](C(=O)c4ccccc4)(C1=O)C(=O)[C@@](CC(O)C(C)(C)O)(C2=O)C3(C)C (some centres not stated) [GARCIMULTIFLORONE C] | 7.21 | 12.1
CC(C)=CCC/C(C)=C/CC/C(C)=C/CC/C=C(\C)CC/C=C(\C)CCC=C(C)C [SQUALENE] | > 30 | > 30
O=S(=O)(F)Cc1ccccc1 [PHENYLMETHYLSULFONYLFLUORIDE] |  | 204
C=C(C)[C@@H](CC=C(C)C)C[C@@]12C[C@@H](CC=C(C)C)C(C)(C)[C@]3(C=CC(C)(C)OC3=C(C(=O)c3cccc(O)c3)C1=O)C2=O [13-HYDROXYGARCIMULTIFLORONE B] | 0.4 | 0.86
CC[C@H](CC[C@@H](C)[C@H]1CC[C@H]2[C@@H]3CC=C4CC(=O)CC[C@]4(C)[C@H]3CC[C@]12C)C(C)C [BETA-SITOSTENONE] | > 30 | > 30
COc1cc2ccc(=O)oc2cc1OC [SCOPARONE] | > 30 | > 30
